This note sets out measurements from ChEMBL document CHEMBL2046375, “Antiprotozoal sesquiterpene pyridine alkaloids from Maytenus ilicifolia” (J Nat Prod, 2012).

Activity calls are given as the source filed them. The rule behind the calls is not given here.

Assay [1] concerns Trypanosoma cruzi. The assay can be described thus: Antitrypanosomal activity against epimastigotes of Trypanosoma cruzi after 72 hrs by MTT assay. The format is functional, organism-based. The procedure, abridged:
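Y-strain epimastigotes grown axenically at 28 °C in LIT with 10% FCS, harvested at 7 days (exponential phase). Test wells held 1 × 10^7 parasites/mL. Compounds from DMSO stock at 10 concentrations spanning 100–0.098 μg/mL. 72 h at 28 °C. MTT-PMS added, 75 min in dark, then 10% SDS for 30 min. Read at 595 nm, triplicate. Benznidazole served as reference.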
Background: Formazan colour is commonly taken as a measure of viable cells.

Assay [2] is described as follows: Cytotoxicity against Balb/c mouse peritoneal macrophages after 24 hrs by MTT assay. Type of assay: cell-based. To be noted: Peritoneal macrophage cell. The procedure, abridged: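 Thioglycolate-elicited peritoneal macrophages (3 mL of 3% given i.p., harvested 3 days later by PBS pH 7.2 lavage). Cells in RPMI 1640 with 5% FCS, antibiotics and mercaptoethanol, stock suspension at 5 × 10^6 cells/mL. Mixed 1:1 with test solution, 24 h at 37 °C, 7.5% CO2. MTT added for 3 h, formazan dissolved in 2-propanol, OD read at 590 nm versus RPMI-only control. Triplicate.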

Assay [3] in a line: Selectivity index, ratio of IC50 for Balb/c mouse peritoneal macrophages to IC50 for epimastigotes of Trypanosoma cruzi. The procedure, abridged:
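Ratio of IC50 in Balb/c peritoneal macrophages (24 h MTT) to IC50 against T. cruzi Y-strain epimastigotes (72 h MTT, 28 °C).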

The subject of assay [4] is Leishmania amazonensis. Put plainly: Antileishmanial activity against Leishmania amazonensis MPRO/BR/1972/M1841-LV-79 at 100 uM after 72 hrs by MTT assay. The format is functional, organism-based.
Assay [5] relates to Leishmania chagasi. Put plainly: Antileishmanial activity against Leishmania chagasi MHOM/BR/1974/PP75 at 100 uM after 72 hrs by MTT assay. The format is functional, organism-based.
Assay [6] has as its system Trypanosoma cruzi. Put plainly: Antitrypanosomal activity against epimastigotes of Trypanosoma cruzi at 100 uM after 72 hrs by MTT assay. The format is functional, organism-based.
Assay [7] has as its system Leishmania amazonensis. The assay can be described thus: Antileishmanial activity against Leishmania amazonensis MPRO/BR/1972/M1841-LV-79 after 72 hrs by MTT assay. Type of assay: functional, organism-based. The settings on record: MPRO/BR/1972/M1841-LV-79, 72 h. A digest of the protocol:
(§1)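 Promastigotes from 4-day-old LIT cultures (10% heat-inactivated FCS), seeded at 8 × 10^6 parasites/mL. Compounds dissolved in DMSO, tested at 10 concentrations from 100 to 0.098 μg/mL. 72 h at 28 °C. MTT-PMS added, 75 min in dark at 28 °C, then 10% SDS for 30 min at room temperature. Absorbance read at 490 nm. Triplicate per concentration, IC50 from percentage cytotoxicity. Pentamidine isothionate was the reference drug.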

The test system of assay [8] is Leishmania chagasi. Put plainly: Antileishmanial activity against Leishmania chagasi MHOM/BR/1974/PP75 after 72 hrs by MTT assay. The settings on record: MHOM/BR/1974/PP75, 72 h. Type of assay: functional, organism-based. A digest of the protocol: as §1

As to `O=C(Cn1ccnc1[N+](=O)[O-])NCc1ccccc1` [BENZNIDAZOLE], the IC50 in the assay with Trypanosoma cruzi [1] was found to be 42.7 µM; in assay [2], 1140 µM. The “Ratio IC50” value in assay [3] turned out to be 26.7.
For `CC(=O)OC[C@]12[C@H](OC(C)=O)[C@H](OC(C)=O)[C@@H]3[C@@H](OC(C)=O)[C@@]14O[C@@]3(C)COC(=O)c1cccnc1C(C)C(C)C(=O)O[C@@H]([C@H](OC(C)=O)[C@@H]2OC(=O)c1ccccc1)[C@]4(C)O` (stereo partly specified), the result in the assay on Leishmania amazonensis [4], with Leishmania chagasi [5] and in the assay with Trypanosoma cruzi [6] was inactive.
Take `CC(=O)OC[C@]12[C@H](OC(C)=O)[C@@H](OC(=O)c3ccccc3)[C@@H]3[C@@H](OC(C)=O)[C@@]14O[C@@]3(C)COC(=O)c1cccnc1[C@@H](C)[C@H](C)C(=O)O[C@@H]([C@H](OC(C)=O)[C@@H]2OC(C)=O)[C@]4(C)O`: the IC50 with Leishmania amazonensis [7] is over 100 µM; in the assay on Leishmania chagasi [8], 1.4 µM; in the assay on Trypanosoma cruzi [1] it was 41.9 µM; in assay [2], 1850 µM. The “Ratio IC50” value in assay [3] is 44.
For the compound `N=C(N)c1ccc(OCCCCCOc2ccc(C(=N)N)cc2)cc1` [PENTAMIDINE], the values for the IC50 in the assay on Leishmania amazonensis [7] and with Leishmania chagasi [8] were 7 µM and 5.1 µM, respectively.
As to `CC(=O)OC[C@]12[C@H](OC(C)=O)[C@@H](OC(=O)c3ccccc3)[C@@H]3[C@@H](OC(C)=O)[C@@]14O[C@@]3(C)COC(=O)c1cccnc1CCC(C)C(=O)O[C@@H]([C@H](OC(C)=O)[C@@H]2OC(C)=O)[C@]4(C)O` (stereo partly specified), the outcome in the assay with Leishmania amazonensis [4], in the assay with Leishmania chagasi [5] and with Trypanosoma cruzi [6] was inactive.
Turning to `CC(=O)OC[C@]12[C@H](OC(C)=O)[C@@H](OC(=O)c3ccccc3)[C@@H]3[C@@H](O)[C@@]14O[C@@]3(C)COC(=O)c1cccnc1[C@@H](C)[C@H](C)C(=O)O[C@@H]([C@H](OC(C)=O)[C@@H]2OC(C)=O)[C@]4(C)O` [ILICIFOLIUNINE A], the IC50 was over 100 µM in the assay with Leishmania amazonensis [7], over 100 µM in the assay with Leishmania chagasi [8], 27.7 µM in the assay with Trypanosoma cruzi [1] and 1280 µM in assay [2]. Besides, in assay [3], the “Ratio IC50” value is recorded as 46.2.

By IC50 is commonly meant the concentration that inhibits the measured activity by half. The low end stands for inhibition by little substance, the high end for a need for much substance.
